Bioassay records from PubChem BioAssay.
DTT redox prof = compounds producing H2O2 with reducing agent – biochemical, NIH compound library profiling, artefact control for MLSCN library redox annotation, primary screen | DTT-dependent redox cycling H2O2, phenol red/HRP absorbance; 100% = 100 µM peroxide control, 0% = buffer | activation, % at 10 µM | 200,000 tested, 0.03% active;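 active = activation of at least 50% relative to the plate's high and low controls in the primary single-dose screen; inactive = activation below 50%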;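 note: compound incubated with DTT at 0.8 mM final as the reducing agent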
PERK inh = block of dimerizer-induced PERK translation repression, primary screen, PERK inhibitor project, CHO PERK-DD cells, SEAP luminescence, HTS. CHO PERK-DD fusion, SEAP luminescence translation reporter. Eukaryotic translation initiation factor 2-alpha kinase 3 (Homo sapiens), Q9NZJ5. AID 1416, 2008. 220,000 tested, 0.17% active. inhibition, % at 5.6 µM;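 active = inhibition above the mean inhibition of all tested compounds plus 3 SD, set separately per screening campaign, cut at about 2.9% in these data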;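 note: PERK kinase domain activated by AP20187 dimerizer at 100 nM; 0% = DMSO with dimerizer and 100% = rapamycin at 8.4 µM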
TNAP act hi DEA = TNAP activators at high phosphate acceptor level, primary screen, biochemical, luminescence, uHTS; 200,000 tested, under 10 active; activation factor at 20 µM; Alkaline phosphatase, tissue-nonspecific isozyme (Homo sapiens), P05186; purified TNAP, CDP-star luminescence, 1 M DEA, 30 min; hits give high values; 0 = EDTA background, 1 = DMSO-only activity;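 active = activation factor at least 2 at 20 µM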
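Assay system: human TNAP; Input: enzyme diluted 1/800 final; Reagent: CDP-star luminogenic substrate at 100 µM final; Timing: 30 min, room temperature; Signal: luminescence; Evaluation: TNAP activation factor scaled between EDTA and DMSO control wells.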
TNAP inh hiacc = human TNAP enzyme inhibitors, primary screen, biochemical, luminescent, high phosphate acceptor level, uHTS. 200,000 tested, 0.03% active. purified TNAP, CDP-star luminescence, 1 M DEA. Alkaline phosphatase, tissue-nonspecific isozyme (Homo sapiens), P05186. inhibition, % at 20 µM;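 active = over 50% inhibition of tissue-nonspecific alkaline phosphatase at 20 µM in the single-dose screen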;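 note: plate controls were DMSO wells for no effect and EDTA-quenched wells as full inhibition for full effect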
p97 inhibitor = inhibitors of human p97 ATPase, primary screen, biochemical; Transitional endoplasmic reticulum ATPase (Homo sapiens), P55072; 220,000 tested, 0.42% active; recombinant p97 ATPase, Kinase-Glo ATP luminescence, 3 h; inhibition, % at 8 µM; in the data active = inhibition above about 15%;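 note: 0% = DMSO vehicle and 100% = wells lacking enzyme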
TNAP inh noacc = human TNAP enzyme inhibitors, primary screen, biochemical, luminescent, no phosphate acceptor, uHTS; Alkaline phosphatase, tissue-nonspecific isozyme (Homo sapiens), P05186; purified TNAP, CDP-star luminescence, 30 min; inhibition, % at 20 µM; 200,000 tested, 0.26% active;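 active = tissue-nonspecific alkaline phosphatase inhibition above about 50% at 20 µM in the single-dose screen, limit read from the data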;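 note: 0% = DMSO negative control and 100% = EDTA positive control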
Starred values were filed as active, the others as inactive; . = no result given. A selection: hits, their analogues and other compounds. The true share with any hit is near 0.86%.

SMILES	DTT redox prof	PERK inh	TNAP act hi DEA	TNAP inh hiacc	p97 inhibitor	TNAP inh noacc
O=[N+]([O-])c1cccc(/C=N/NC2=NS(=O)(=O)c3ccccc32)c1	0	0	1	0	1	-4
O=C(/C(=N/N=C/c1ccc(O)c(O)c1)c1ccccc1)c1ccccc1	0	0	0.7	26	2	51*
O=C1/C(=C\c2ccc(O)c(O)c2)C(c2ccccc2)=NN1c1ccccc1	0	1	0.6	38	9	88*
Cc1cc(C)nc(NS(=O)(=O)c2ccc(NC(=O)CSc3ncn[nH]3)cc2)n1	0	1	1.1	-7	7	-7
CCn1c(SCC(=O)Nc2ccc(C(=O)OC)cc2)nc2cccnc21	0	-1	1	4	-5	3
Cc1cccc(NC(=S)N2CCC(C(N)=O)(N3CCCCC3)CC2)c1C	0	0	1.1	-6	4	-14
O=C(CN1CC(=O)Oc2ccccc21)OCC(=O)c1ccccc1	1	2.9*	1.1	-6	-2	-33
CC(C)N=c1scc(-c2ccco2)n1/N=C/c1ccc(O)c(O)c1	-9	-1	0.8	21	-5	74*
Cc1ccc(N2CC(C(=O)Nc3cc(C)on3)CC2=O)cc1 (stereo not given)	2	2.9*	1	-3	3	-6
CN(C)/C=C/c1oc2ccc(O)cc2c1[N+](=O)[O-]	0	0	0.5	52*	7	48
O=[N+]([O-])c1ccc(N/N=C/c2cccc(O)c2O)c(S(=O)(=O)N2CCOCC2)c1	1	0	0.6	39	3	79*
O=C(N/N=C/c1ccc(O)c(O)c1)c1cccc(S(=O)(=O)N2CCCCC2)c1	0	1	0.8	18	1	78*
C=CCSc1n[nH]c(-c2ccccc2)n1	0	1	1	-2	-1	76*
Cc1ccc(S(=O)(=O)/C(C#N)=C/c2ccccc2OCc2ccccc2)cc1	0	-1	1	2	-2	-7
COc1ccc(S(=O)(=O)n2nc(OC(=O)c3c(-c4ccccc4Cl)noc3C)cc2N)cc1	-5	0	1.1	-6	4	-7
CS(=O)(=O)c1nsc2nc(=O)c(/C=C3\C=Nc4ccccc43)c(N)n12	0	0	0.9	10	-1	3
O=C(O)/C=C/c1ccc(O)c(O)c1	0	0	1	-4	3	55*
Cc1nc(C(C)N(C)Cc2nc(-c3ccc4c(c3)OCO4)no2)c(C)s1 (stereo not given)	-2	3.0*	1.1	-8	-2	2
NS(=O)(=O)c1cccc(NC(=O)c2cccnc2Oc2ccccc2)c1	.	0	.	.	5	.
COCC(=O)n1nc(-c2ccccc2)nc1NCc1cccs1	0	2	0.9	15	1	54*
CCOc1ccc(N2CC(O)=C(c3ccccc3)C2=N)cc1	0	1	1	-3	8	-12
CS(=O)(=O)N(CC(=O)Nc1ccccc1Cl)c1ccc(Cl)cc1	-1	0	1.1	-6	-1	-7
Cc1nc2c(=O)n(-c3ccc(F)c(Cl)c3)nc(C)c2s1	.	0	.	.	13	.
N#C/C(=C(\O)Cc1ccccc1)c1nc2ccccc2[nH]1	0	-1	1	-5	-5	-3
O=C1C2C3C=CC(C3)C2C(=O)N1c1n[nH]c(-c2cccnc2)n1 (stereo not given)	2	-1	1	-2	5	59*
O=C(O)C1Nc2c(O)cccc2C2C=CCC12 (stereo not given)	1	0	0.8	16	23*	27
CCC(C)[C@@H](C(=O)NCC1CCC(C(=O)O)CC1)n1nnc2ccccc2c1=O (stereo not given in full)	0	2.9*	1	-1	1	-4
